Active and inactive are the calls of the source. The calls are words filed in the database; no cut-off is given here.
Assays:
Plasmodium falciparum [1] = test: Antimalarial activity against chloroquine-sensitive Plasmodium falciparum 3D7; type: functional, organism-based
Outline: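 Parasites kept in RPMI 1640 with 10% human serum, 25 mM Hepes, 25 mM NaHCO3, in A-positive human erythrocytes at 37 °C (10% O2, 5% CO2, 85% N2, 95% humidity). Twofold serial dilutions, final 0.01 to 200 µM, in 1% DMSO/RPMI; 42 h incubation. [3H]hypoxanthine uptake measured by scintillation after freeze-thaw lysis and filter harvest; IC50 by nonlinear regression of log-dose/response curves.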

Falcipain 2 = target: T1, Falcipain 2 (Plasmodium falciparum, UniProt Q9N6S8); test: Inhibition of Plasmodium falciparum W2 recombinant falcipain-2 activity
T1 sequence (Q9N6S8 whole entry): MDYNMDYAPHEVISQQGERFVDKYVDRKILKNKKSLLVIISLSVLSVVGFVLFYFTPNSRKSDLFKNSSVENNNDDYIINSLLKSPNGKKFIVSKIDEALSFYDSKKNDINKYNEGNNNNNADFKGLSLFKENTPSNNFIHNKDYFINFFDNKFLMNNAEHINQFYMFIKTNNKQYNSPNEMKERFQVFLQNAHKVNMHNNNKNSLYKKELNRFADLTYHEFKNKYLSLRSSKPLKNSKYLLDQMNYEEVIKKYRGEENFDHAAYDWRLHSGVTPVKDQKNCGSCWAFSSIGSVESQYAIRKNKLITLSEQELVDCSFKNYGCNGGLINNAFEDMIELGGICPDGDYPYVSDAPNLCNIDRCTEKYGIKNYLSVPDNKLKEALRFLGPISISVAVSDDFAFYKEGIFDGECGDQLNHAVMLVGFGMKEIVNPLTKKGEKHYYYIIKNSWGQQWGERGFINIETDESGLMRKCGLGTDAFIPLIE

Plasmodium falciparum [2] = test: Antimalarial activity against Plasmodium falciparum W2 as food vacuole abnormality; type: functional, organism-based
Plasmodium falciparum [3] = test: Antimalarial activity against chloroquine-resistant Plasmodium falciparum W2; type: functional, organism-based
Outline: (§1)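 Parasites cultured in A-positive human erythrocytes in RPMI 1640 with 10% human serum, 25 mM Hepes, 25 mM NaHCO3, 37 °C, 10% O2/5% CO2/85% N2. Compounds dissolved in DMSO 1% in RPMI, twofold serial dilutions, final […]; 42 h incubation; [3H]hypoxanthine uptake read by scintillation after freeze-thaw lysis; IC50 by nonlinear regression of log-dose/response curves.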

Plasmodium falciparum [4] = test: Antimalarial activity against chloroquine-resistant Plasmodium falciparum FCR3; type: functional, organism-based; outline: as §1
Plasmodium falciparum [5] = test: Antimalarial activity against chloroquine-resistant Plasmodium falciparum Bre1; type: functional, organism-based; outline: as §1

IC90 (Plasmodium falciparum [1]) | IC50 (Falcipain 2) | SMILES | Activity (Plasmodium falciparum [2]) | IC90 (Plasmodium falciparum [3]) | IC90 (Plasmodium falciparum [4]) | IC90 (Plasmodium falciparum [5])
25800 nM | > 20000 nM | C/C(=N\NC(=S)NCCCNc1ccnc2cc(Cl)ccc12)c1ccc(Br)cc1 | – | – | – | –
26300 nM | 12900 nM | C/C(=N\NC(=S)NCCNc1ccnc2cc(Cl)ccc12)c1ccc(Br)cc1 | – | – | – | –
2400 nM | 4420 nM | C/C(=N\NC(=S)NCCNc1ccnc2cc(Cl)ccc12)c1ccc(Cl)c(Cl)c1 | Active | – | – | –
1400 nM | > 20000 nM | C/C(=N\NC(=S)NCCCNc1ccnc2cc(Cl)ccc12)c1ccc(Cl)c(Cl)c1 | – | – | – | –

SMILES | IC90 (Plasmodium falciparum [1]) | IC50 (Falcipain 2) | Activity (Plasmodium falciparum [2]) | IC90 (Plasmodium falciparum [3]) | IC90 (Plasmodium falciparum [4]) | IC90 (Plasmodium falciparum [5])
CCN(CC)CCCC(C)Nc1ccnc2cc(Cl)ccc12 (stereo not drawn) [CHLOROQUINE] | 41.7 nM | – | – | 992 nM | 1180 nM | 722 nM
